Measurements as given in ChEMBL document CHEMBL4513216, “Probing the Open Global Health Chemical Diversity Library for Multistage-Active Starting Points for Next-Generation Antimalarials” (ACS Infect Dis, 2020).

Assay: Toxicity liver stage against HepG2, at 10uM
Format: cell-based
Design: test concentration 10 uM, cell line HepG2-A16-CD81EGFP
Settings: human, HepG2-A16-CD81EGFP cells; read-out: INHIBITION
Outline: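 Uninfected HepG2-A16-CD81EGFP cells, 3 × 10^3 per well, 1536-well, plated on prespotted compound at 10 μM final, parasite-free screening media added to match infected plates; puromycin 10 μM positive, DMSO 0.5% negative; run in parallel with 48 h PbLuc assay at 37 °C, 5% CO2; viability by CellTiter-Glo luminescence, normalized to controls.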

Row | SMILES | cytotoxicity at 10 µM [%]
1 | NC(CC1CCCCC1)c1ccccc1 (stereo unspecified) | -4.8
2 | O=C(NC[C@H]1OC[C@@H](NC2COC2)[C@@H]1O)c1ccccc1 | -1.05
3 | Cc1ccc2c(c1)nc1n2[C@@H](CNC(=O)c2cccnc2)COC1 | 5.29
4 | Cc1ccc(CN2CC[C@H](c3nnc(COc4ccc(F)cc4)o3)C2)o1 | 5.2
5 | CCCC(=O)n1ccn(S(=O)(=O)c2ccc(C)cc2)c1=O | 8.08
6 | COc1ccc(C2CCCCCN2Cc2cn(C)nc2C)cc1 (stereo unspecified) | -4.96
7 | COc1ccc2c(c1)OC1(CCN(Cc3ccccc3C)CC1)CC2=O | 6.52
8 | CN1C(=O)C2(CC(=O)Nc3c2cnn3C(C)(C)C)c2c(Cl)cccc21 (stereo unspecified) | 3.41
9 | Cn1c(CN2CCOCC2)cc(=O)c(O)c1CN1CCOCC1 | -5.61
10 | O=C(CN1C(=O)CCC1=O)NCC1(O)CCc2ccccc21 (stereo unspecified) | -15.7
11 | CC(C)Nc1nc2c(c(NC3CC3)n1)CN(C(=O)c1ccncc1)CC2 | -2.29
12 | CS(=O)(=O)N1C[C@H]2CCC[C@@]2(COCC2CCOCC2)C1 | -0.173
13 | O=C(c1nc2c(s1)CCCN2C(=O)C1CC1)N1CCCC1 | 7.02
14 | CS(=O)(=O)N1CCOC2(CCN(c3nccs3)CC2)c2ccccc21 | 1.18
15 | COCCNC(=O)C1CN(Cc2ccsc2)Cc2ccnn2C1 (stereo unspecified) | -6.07
16 | CNC(=O)[C@@]12CCC3(CCN(S(=O)(=O)C4CC4)CC3)[C@@H]1CN(C(C)=O)C2 | -0.201
17 | O=C(Cc1ccsc1)N1CCn2cc(Cn3cncn3)nc2C1 | -142
18 | CC(=O)c1c(O)n(C)c2ccc(F)cc12 | 6.76
19 | COc1cccc(C2CC(=O)Nc3nc(N)sc32)c1OC (stereo unspecified) | 3.74
20 | Cc1csc([C@@H]2C[C@@H]3CCN(C(=O)c4cc(C)on4)C[C@H]3O2)n1 | 4.88
21 | O=C(c1ccsc1)N1CC(C(=O)N2CCOCC2)C2(CCOCC2)C1 (stereo unspecified) | -1.1
22 | CCN(CC)c1nc(Nc2cccc(C(=O)O)c2)nc2ccccc12 | 12
23 | CN1CCN(C(=O)c2[nH]nnc2Nc2ccccc2F)CC1 | 1.36

Row | SMILES | cytotoxicity at 10 µM [%]
24 | COCCC(=O)NCc1ccc(-c2ccccc2C(=O)O)cn1 | 1.92
25 | Fc1cccc(CN2CCC[C@H](Cn3nnc(-c4ccccn4)n3)C2)c1 | 3.44
26 | CO[C@@H]1CC[C@@H](NC(=O)CCc2ccc(Cl)cc2)[C@H]1O | 3.84
27 | Cc1ncoc1C(=O)N1CCCC(c2ccc3c(N)nn(C)c3n2)C1 (stereo unspecified) | 2.76
28 | CC(C)c1cc(C(=O)NCCc2nc(-c3ccncc3)n[nH]2)[nH]n1 | -0.01
29 | Cc1cc(N(C)Cc2ncc(-c3ccccc3C(=O)O)s2)ncn1 | -0.241
30 | Cc1cc(C(F)F)nn1C(C)C(=O)NCc1nccn1C (stereo unspecified) | 4.86
31 | CC(C)C(=O)N1CCCC([C@@H]2C[C@H](C(F)F)n3ncnc3N2)C1 (stereo partly specified) | -3.41
32 | CO[C@H]1CCN(C(=O)c2ccc3[nH]nnc3c2)C[C@@]12CCCO2 | -5.38
33 | Nc1no[n+]([O-])c1C(=O)NCc1ccco1 | 2.94
34 | Cc1cncc(C(=O)N[C@@H]2CC[C@@H](N3CCOCC3)[C@@H]2O)c1 | 0.331
35 | CNC(=O)c1cccc(C2CNCCN2C(=O)C2CCNCC2)c1 (stereo unspecified) | -2.39
36 | O=C(c1ccc(Cl)cc1)N1CCC(N2CCNC2=O)CC1 | 12.6
37 | Cc1c(CNC2CCN(c3ccccc3OC(F)F)C2)cnn1C (stereo unspecified) | -1.77
38 | CC(C)(NC(=O)NCc1cccc(Br)c1)C(=O)O | 9.13
39 | CCc1nc(Cn2cncc(Br)c2=O)no1 | -11.8
40 | CC1CN(C(=O)c2ccc(C(N)=O)cc2)c2ccc(F)cc2O1 (stereo unspecified) | 8.07
41 | Cc1noc(C)c1NC(=O)CCn1cc(Br)ccc1=O | 7.07
42 | COc1ccc(Br)cc1S(=O)(=O)N(C)Cc1ccc(N(C)C)cc1 | -7.59
43 | CC(Cn1ccnc1)NC(=O)NCCN1CCCCCC1=O (stereo unspecified) | -1.26
44 | CC(=O)c1ccc(C(=O)NCc2ccnc(N(C)C)n2)cc1 | 0.69
45 | CCN(C)C(=O)NCC1(CN2CCOCC2)CCCCC1 | -5.18
46 | Cc1cnn(CC(=O)N(CC2CN(C)CCO2)c2nccs2)c1 (stereo unspecified) | 1.79

Row | SMILES | cytotoxicity at 10 µM [%]
47 | CC(=O)c1cccc(OCCCC(=O)N(C)Cc2cscn2)c1 | 0.175
48 | COc1cc(C(=O)NS(=O)(=O)c2cncc(Br)c2)cc(Cl)c1OC | -2.21
49 | CCS(=O)(=O)c1ccccc1C(=O)NCC1Cc2ccccc2O1 (stereo unspecified) | -0.561
50 | CC(C)c1cc(NC(=O)CN2CCCC(Cn3cncn3)C2)on1 (stereo unspecified) | 14
51 | Cc1cnc(C(C)(C)NC(=O)NCc2ccc(C#N)cc2F)s1 | 15.1
52 | CC(C)N(C)Cc1ccccc1CNc1ccc2nncn2n1 | 0.425
53 | Cc1ccc(CNC(=O)CN2CCN(CCO)CC2)s1 | 9.03
54 | Cc1nc(NC(=O)COCC(F)(F)F)ccc1Br | 9.44
55 | CSCc1cc(F)ccc1CNCc1cccc(O)c1 | -3.58
56 | Cn1cnnc1C1CCCN(C(=O)c2cc(C3CC3)on2)C1 (stereo unspecified) | 5.14
57 | Cc1nn(C)c(N(C)C)c1CNC1CCCCNC1=O (stereo unspecified) | 7.76
58 | O=C(Nc1ccccc1Cn1cccn1)N1CCC(N2CCCC2)C1 (stereo unspecified) | 2.06
59 | CCN(CC)C(=O)C1CCN(c2ccc(Cl)cc2C#N)CC1 | 12.2
60 | CC(=O)c1ccc(-n2c(C)cn(CCC#N)c2=O)cc1 | 19.3
61 | CC(C)OCCCNC(=O)CSc1nnc(OC(C)C)s1 | -5.89
62 | CCN(Cc1cccc(F)c1)c1ccc2nnnn2n1 | 15.4
63 | CSC(C)(C)CNC(=O)NCC[S+]([O-])c1ccccc1F (stereo unspecified) | -11.6
64 | Cc1ncoc1C(=O)N1CCn2c(COc3cccnc3)cnc2C1C (stereo unspecified) | -8.93
65 | Cn1cc(-c2nnn3c2COC(CNCC2CCOCC2)C3)cn1 (stereo unspecified) | 0.171
66 | CCCN(C)c1ncc2c(n1)N(C)CCN(CC1CC1)C2=O | -5.69
67 | Cc1cc(CN2CCC=C(CN(C)C(=O)c3ccco3)C2)no1 | 6.65
68 | O=C(O)C1(Cc2ccccc2Cl)CCN(c2ncccn2)CC1 | 7.04
69 | CC(=O)Nc1ccc(Cl)c(C(=O)N(C)Cc2nc(C)c[nH]2)c1 | 1.37

Row | SMILES | cytotoxicity at 10 µM [%]
70 | CCn1c(CN(C)C)nnc1C1CCN(Cc2ccc(Cl)c(F)c2)CC1 | 3.73
71 | Cc1ccn(CCNc2ncnc3c2CCN(S(C)(=O)=O)CC3)n1 | -3.03
72 | c1cc(-c2cnccn2)cc(-c2ccn(CCN3CCCCC3)n2)c1 | -4.54
73 | Cn1nc(C2CC2)c2c1NC(=O)CC2c1ccc(CN2CCCCC2)s1 (stereo unspecified) | -6.37
74 | Cn1c(CO)nnc1CC1CCN(Cc2ccc(C#N)cc2)CC1 | 4.98
75 | OC1CCCOC12CCN(c1ncccn1)CC2 (stereo unspecified) | 3.73
76 | O=C1CCCN1Cc1nc(-c2ccsc2)no1 | -5.41
77 | CC(C)=CCN1CCc2onc(-c3ccc(F)c(F)c3)c2C1 | 5.67
78 | CN1CCN(C2CCOCC2)CC12CCC(=O)N(CC1CC1)CC2 (stereo unspecified) | -1.93
79 | Cc1ccc(CN2CCN(Cc3ccc4nonc4c3)CC2=O)cc1 | -1.9
80 | COc1cc(C)ccc1OCc1nc(C(=O)N2CCC(C)CC2)co1 | -45
81 | O=C(Cc1ccccn1)N1CCc2nc(-c3cnccn3)nc(O)c2C1 | 2.83
82 | CCc1c(C(=O)N2CCCC(N(C)C)C2)cnn1C(C)(C)C (stereo unspecified) | -0.088
83 | CCOCCCn1c(NC(=O)c2cc(C)no2)nc2ccccc21 | -5.69
84 | CS(=O)(=O)NC1CCN(C(=O)NCCc2ccccn2)CC1 | -14.4
85 | Cc1nc(C2CCCN2Cc2ccn(C)c(=O)c2)no1 (stereo unspecified) | -12.9
86 | CCCNC(=O)NC(=O)CN1CCN(Cc2nccn2CC)CC1 | -14.3
87 | COc1ccc(-c2nnc(CNCCn3cc(C)cn3)o2)cc1 | 1.32
88 | Cc1cc(C)n(CC2CN(Cc3noc(C)n3)CCO2)n1 (stereo unspecified) | 0.305
89 | CCCS(=O)(=O)NC1CCN(c2nnc(C)c(C)c2C#N)CC1 | 3.28
90 | CCn1cc(NC(=O)C2CCN(CCOC(C)C)CC2)cn1 | -5.4
91 | CN(C)CC1CN(c2ccc(C#N)cn2)CCO1 (stereo unspecified) | -4.67
92 | COCCc1noc(CN2CCCCC2Cn2cc(C)cn2)n1 (stereo unspecified) | -8.54

Row | SMILES | cytotoxicity at 10 µM [%]
93 | Cc1nn(C)c(C)c1C1CCCN1Cc1cccc(C(N)=O)c1 (stereo unspecified) | -10.2
94 | CC(O)CN1CCN(C(=O)c2cccn2Cc2ccncc2)CC1 (stereo unspecified) | -10.9
95 | O=C(NCCc1cccc(F)c1)NCC(O)c1cccc(F)c1 (stereo unspecified) | -13.1
96 | COc1ccc(CCC(=O)Nc2cccnc2N2CCCC2)cc1Br | 1.06
97 | FC(F)CNc1cnc(C2CCCN2)cn1 (stereo unspecified) | 0.865
98 | COc1cc(C(C)=O)ccc1OCCNCc1ccco1 | -5.05
99 | CN1CCO[C@H]2CN(S(=O)(=O)c3ccc(C#N)cc3)C[C@H]21 | 7.25
100 | O=c1ccc2c(n1CC1CCOCC1)CCN(Cc1ccoc1)CC2 | -128
101 | Cc1ccccc1N1CC2(CCCCN2CC2CC2)CC1=O (stereo unspecified) | 10.4
102 | CN1C[C@@H]2CN(C(=O)NCc3ccccc3)CCC[C@]2(C(=O)O)C1 | 9.55
103 | O=C([C@H]1COC[C@H]2CN(C3CCCC3)C[C@H]21)N1CCCCO1 | -9.47
104 | O=C1CC2(CCN(Cc3cccnc3)C2)CN1c1cncnc1 (stereo unspecified) | -65.7
105 | CN(C)[C@@H]1CN(C(=O)Cc2ccc(F)cc2)[C@@H]2CCCO[C@H]12 | 3.88
106 | Cc1ccc(C(=O)N2CCn3cc(CN(C)Cc4ccco4)nc3C2)o1 | 12.4
107 | Cn1cc(C(=O)N2CC[C@@H]3[C@@H]2CCN3Cc2ccccc2)cn1 | -69.8
108 | Cc1cccc(CN2CC3(CCN(C4CCOC4)CC3)OCC2=O)n1 (stereo unspecified) | -2.92
109 | CN1CC(=O)N(c2cccc(F)c2)CC12CCN(S(=O)(=O)C1CC1)C2 (stereo unspecified) | -71.8
110 | CC(C)NC(=O)[C@H]1C[C@H]2CN(C(=O)NCCc3ccccc3)C[C@@H]1O2 | 1.25
111 | CS(=O)(=O)CCC(=O)N1C[C@H]2CC[C@@H](C1)N(Cc1ccccn1)C2=O | 7.23
